The data set can be described thus: Toxicity liver stage against HepG2, at 10uM. The class given is cell-based. Also noted: test concentration 10 uM, cell line HepG2-A16-CD81EGFP. Particulars: human, HepG2-A16-CD81EGFP cells; read-out: INHIBITION
The method, boiled down:
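Uninfected HepG2-A16-CD81EGFP cells, 3 × 10^3 per well, 1536-well, plated on prespotted compound at 10 μM final, parasite-free screening media added to match infected plates; puromycin 10 μM positive, DMSO 0.5% negative; run in parallel with 48 h PbLuc assay at 37 °C, 5% CO2; viability by CellTiter-Glo luminescence, normalized to controls.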

Regarding `CC(NC(=O)NC1CCN(CC2CCCC2)CC1)c1nccs1` (stereo unspecified), the cytotoxicity at 10 µM turned out to be 3.2%. Consider `CC(C)Cc1ncc2c(n1)CN(c1cc(NCCO)nc(N)n1)C2`, for which the cytotoxicity at 10 µM was -2.68%.

Consider `CC1=Nc2c(c(=O)[nH]n2C(C)C)C(c2ccccc2)S1` (stereo unspecified), for which the cytotoxicity at 10 µM worked out at 5.53%. Turning to `O=C(c1cnc(-c2cccs2)s1)N1CCCC(n2cccn2)C1` (stereo unspecified), the cytotoxicity at 10 µM is -10.8%. As to `c1cnc2c(-c3nccn3C[C@@H]3CCCN4CCCC[C@H]34)cccc2c1`, the cytotoxicity at 10 µM amounted to 1.83%. The same measure for `CN(C(=O)CNc1ccc(C#N)cc1)C1CCCCC1`: 0.0479%; for `Cc1noc(Cl)c1CCC(=O)N1CCN(c2ccccc2)CC1`: -1.37%. For `Cc1cc(-c2cc(F)ccc2C(=O)O)nc(C2CCCCN2C(C)C)n1` (stereo unspecified), the cytotoxicity at 10 µM was -3.42%. In the case of `CC(C)CCN1CCN(Cc2nc(C(C)C)no2)CC1`, the cytotoxicity at 10 µM was -6.71%. The same measure for `Cn1cc(C2CC(=O)NC23CCN(Cc2cccc(F)c2)CC3)cn1` (stereo unspecified): 7.13%; for `CNC(=O)COc1c(F)cc(Br)cc1C(C)=O`: 1.44%. In the case of `COc1ccc(N(CCC(N)=O)C(=O)CSc2ccc(F)c(F)c2)cc1`, the cytotoxicity at 10 µM was found to be 4.13%. On to `CCS(=O)(=O)N(C)C1CCN(c2cccc(F)c2C(C)=O)CC1`, for which the cytotoxicity at 10 µM came to 9.61%. Consider `CCc1nc(C2CCCN2C(=O)c2ncoc2CC)no1` (stereo unspecified), for which the cytotoxicity at 10 µM is -12.8%. With `CC(C)c1cc(C(=O)N2CC[C@@H](c3ccc4c(c3)OCO4)[C@H](O)C2)[nH]n1`, the cytotoxicity at 10 µM was determined as 3.29%.

For `CCOCC1CCCN(C(=O)NCc2cn3c(C)cccc3n2)C1` (stereo unspecified), the cytotoxicity at 10 µM turned out to be 12.8%. As to `c1ccc(CCc2n[nH]c(CCN3CCCCC3)n2)cc1`, the cytotoxicity at 10 µM worked out at 5.05%. As for `CNS(=O)(=O)c1ccc(CN2CCN(Cc3ncccc3C)CC2)cc1`, the cytotoxicity at 10 µM was 8.41%. `Cc1cccc(OC2CCN(c3ccc(C#N)cn3)CC2)n1`: the cytotoxicity at 10 µM is 15.5%. Consider `CSCc1noc(CNC(=O)[C@H]2CNC[C@@H](C(=O)N3CCCC3)C2)n1`, for which the cytotoxicity at 10 µM is 2.79%.

With `Cc1c(C(=O)N2CC(=O)N(C)C2)nnn1-c1cccc2cccnc12`, the cytotoxicity at 10 µM is 5.64%. With `COCCN(CC(C)C)c1cc(C)ncn1`, the cytotoxicity at 10 µM was 1.38%. `Cc1cccc(N2CC[C@H]3[C@H](CO[C@@H]3CN(C)Cc3ccco3)C2)n1`: the cytotoxicity at 10 µM came out at 13.8%. For the compound `CC(=O)c1ccc(CN2C[C@@H](CN3CCC(O)CC3)[C@@H](CO)C2)cc1`, the cytotoxicity at 10 µM was 9.99%. On to `Cc1nn(C)c2cnn(CC(=O)NCCc3ccccc3)c12`, for which the cytotoxicity at 10 µM was found to be 13.4%. Regarding `CCn1cnnc1CNC(=O)N1CCC(Cc2cccnc2)CC1`, the cytotoxicity at 10 µM came to 4.38%. In the case of `CC(C)OCCCNC(=O)CN1CCN(c2nccs2)C(C)C1` (stereo unspecified), the cytotoxicity at 10 µM amounted to 1.4%. As to `CS(=O)(=O)N1CCN(Cc2c(O)ccc3oc4c(c23)CCCC4)CC1`, the cytotoxicity at 10 µM was 1.01%. The same measure for `CC(C)=CCN1CCN(Cc2cccc(C)n2)CC1CCO` (stereo unspecified): 1.99%.

In the case of `Cn1cc(S(=O)(=O)NCc2ccsc2)cn1`, the cytotoxicity at 10 µM is 0.978%. Consider `c1ccc(COC[C@H]2CCC[C@@]23CNCCO3)nc1`, for which the cytotoxicity at 10 µM is -91.9%.

Take `CS(=O)(=O)CCNCc1ccc(OCc2ccccn2)cc1`: the cytotoxicity at 10 µM was -128%. The same measure for `CCc1ccc(S(=O)(=O)Nc2cn(C)cc(Br)c2=O)cc1`: -10.8%. Regarding `CN(C)CCN1C[C@@H]2OCCN(Cc3cnn(C)c3)[C@@H]2C1`, the cytotoxicity at 10 µM was -140%. Consider `COc1ccc(CC(=O)NC2CCN(CC(F)F)CC2)cc1OC`, for which the cytotoxicity at 10 µM is -8.48%. Take `CN(C)c1cc(CNc2ccc(S(=O)(=O)C(C)(C)C)nc2)ccn1`: the cytotoxicity at 10 µM was -7.33%. For the compound `Cc1nc(-c2cc(Cl)c3c(c2)CC(CN)O3)c[nH]1` (stereo unspecified), the cytotoxicity at 10 µM was -12.2%.

As to `Brc1cnc(NCCCOC2CCOCC2)nc1`, the cytotoxicity at 10 µM is -5.2%. The same measure for `c1ccc(OC[C@@H]2CCC[C@@]23CNCCO3)nc1`: 9.93%; for `Cc1noc(C)c1C(=O)N1CCCCC1c1cc(C)n2ccnc2n1` (stereo unspecified): 15.8%. For the compound `CC(C)c1nnc2n1CCN(Cc1cc(Cl)c3c(c1)OCCO3)C2`, the cytotoxicity at 10 µM was found to be 0.549%. Regarding `CC(NC(N)=O)C(=O)Nc1ccc(OCc2cccc(F)c2)c(F)c1` (stereo unspecified), the cytotoxicity at 10 µM is -12.3%. Turning to `CC(C)N(C)CCNC(=O)N(C)CC1CCOCC1`, the cytotoxicity at 10 µM was -17.2%. On to `CN(C)CCNCC1COCc2c(-c3ccnn3C)nnn2C1` (stereo unspecified), for which the cytotoxicity at 10 µM is -99.9%. Turning to `O=C(CC1CC1)N1CCC2(COCc3cnc(-c4cccnc4)nc32)C1` (stereo unspecified), the cytotoxicity at 10 µM is -106%. In the case of `CN(CCCOc1ccccc1Cl)C(=O)CN1C(=O)CCNC1=O` it was -1.97%; in that of `COC[C@@]12CC[C@@H](N3CCOCC3)C[C@H]1CCN(c1cnccn1)C2`, 4.76%. For `Cc1cc(N2CCC(N(C)C(=O)Nc3ccccc3)CC2)nc(C)n1`, the cytotoxicity at 10 µM is -19.4%. For `Cc1sc2nc(C(F)(F)F)nc(N3CCN(C)CC3)c2c1C`, the cytotoxicity at 10 µM is -3.47%. The same measure for `CN(C)c1ccc(-c2cccc(-c3ccn(CCCO)n3)c2)nn1`: -3.06%. As for `CC(C)c1cc(C2CCN(C(=O)Cn3nc4ccccc4n3)CC2)[nH]n1`, the cytotoxicity at 10 µM was 0.685%.

Take `Cc1oc(-c2ccco2)nc1CN1CCc2cncnc2C1`: the cytotoxicity at 10 µM was determined as 2.44%. In the case of `CCN(CC)S(=O)(=O)c1ccc(C(=O)NC(C)(C#N)C2CC2)cc1` (stereo unspecified), the cytotoxicity at 10 µM was -5.77%. Consider `NC(=O)CN1CCC(c2cccc(Oc3ccccc3)n2)CC1`, for which the cytotoxicity at 10 µM was -4.72%. In the case of `CN(C)CCNC(=O)c1ccccc1NC(=O)c1cc(Cl)ccc1Cl` it was -1.02%. As for `Cn1nc(C#N)c2c1CN(C(=O)c1cccnc1)CCC2`, the cytotoxicity at 10 µM was found to be 2.22%. `N#Cc1c(F)cccc1N1CCCC(C(=O)Nc2nncs2)C1` (stereo unspecified): the cytotoxicity at 10 µM was found to be 4.48%. Consider `COc1ccccc1[C@@H]1CN(Cc2nccn2C)C[C@H]1C(=O)O`, for which the cytotoxicity at 10 µM was -4.83%. Turning to `COC[C@@H]1CCC[C@@]12CN(Cc1ccco1)CCO2`, the cytotoxicity at 10 µM was found to be 2.03%.

On to `Cc1ccccc1CSc1ncc(Br)c(C(=O)O)n1`, for which the cytotoxicity at 10 µM was 6.99%.

Consider `CC(O)CN1CCN(C(=O)CN(C)c2cnccn2)CC1` (stereo unspecified), for which the cytotoxicity at 10 µM was determined as 2.53%. As to `CN1CCOC[C@H]1c1nc(C(C)(C)C)c[nH]1`, the cytotoxicity at 10 µM was 5.08%.

On to `COc1ncc(-c2ccc(C(N)=O)cc2)c(OC)n1`, for which the cytotoxicity at 10 µM was -5.9%. For the compound `CC(=O)c1cccc(S(=O)(=O)N2CCC(c3noc(C)n3)CC2)c1`, the cytotoxicity at 10 µM is 7.85%. The same measure for `CCCN(CC)C(=O)c1cc2c(c3ccccc3n2C)n1C(=O)N(C)C`: -4.89%; for `O=C(CCSc1ccccc1)NCC1CCN(Cc2ccsc2)CC1`: -6.93%; for `COc1ccc(S(=O)(=O)N2CCn3nc(C)nc3C2)cc1C`: 9.68%. `Cc1cccc(CNC(=O)CNc2cc(CO)ccc2Cl)c1`: the cytotoxicity at 10 µM came to 1.73%. `Fc1cccnc1O[C@@H]1CN(Cc2ccco2)[C@@H]2CCCO[C@@H]21`: the cytotoxicity at 10 µM stood at 5.08%. In the case of `CC(=O)Nc1ccc(CNC2CCCSC2)cc1` (stereo unspecified) it was -10.5%; in that of `Cc1nn(Cn2ccc(C(=O)N3CCCC(C)C3)n2)c(C)c1Cl` (stereo unspecified), 2%; in that of `CC(=O)c1cccc(-c2c[nH]c(C)n2)c1`, -0.916%.

For the compound `CN(C)c1nccc(CNS(=O)(=O)c2ccc(F)c(Cl)c2)n1`, the cytotoxicity at 10 µM is -140%. With `O=C(Cc1cccc(F)c1)N1CCc2ncnc(NC3CC3)c2CC1`, the cytotoxicity at 10 µM was -98.5%. As for `CS(=O)(=O)N[C@@H]1CCN(Cc2cccnc2)[C@H]1Cc1cccnc1`, the cytotoxicity at 10 µM was -70.2%.

On to `Cn1cc(NC(=O)CCCc2cccs2)c(=O)n(C)c1=O`, for which the cytotoxicity at 10 µM was found to be 5.55%. As for `CCN(CC1CCOCC1)C(=O)Cn1cccc(C(F)(F)F)c1=O`, the cytotoxicity at 10 µM was -10.2%.

Regarding `CC(C)n1cc(-n2cc3nc(N4CCOCC4)[nH]cc-3c2=O)cn1`, the cytotoxicity at 10 µM came to 4.48%.

With `CCc1ccc(S(=O)(=O)N2CCCC3(CCCN3S(C)(=O)=O)C2)cc1` (stereo unspecified), the cytotoxicity at 10 µM is -2.98%. Take `Cn1cccc1C(=O)N1CCO[C@@H]2CN(Cc3nccs3)C[C@@H]2C1`: the cytotoxicity at 10 µM is -103%. With `Cc1noc(C)c1CN(C)C(=O)Cn1c(=O)n(C)c2ccccc21`, the cytotoxicity at 10 µM is -4.32%.

Take `CN(Cc1ccccn1)C(=O)Nc1cc(C(F)(F)F)c[nH]c1=O`: the cytotoxicity at 10 µM worked out at 8.36%. On to `Cc1n[nH]c(CCC(=O)N2CCOC(Cc3ccccc3)C2)c1C` (stereo unspecified), for which the cytotoxicity at 10 µM was -44.1%.

In the case of `COc1c(C)cnc(CN(C)C(=O)c2ccccc2O)c1C`, the cytotoxicity at 10 µM is -14.3%. For the compound `CC(=O)Nc1nc(CN2CCCCC2Cn2cccn2)cs1` (stereo unspecified), the cytotoxicity at 10 µM is -6.7%.

For the compound `Cn1cc(Nc2cccc(C(=O)N(CC(N)=O)C3CCCC3)c2)cn1`, the cytotoxicity at 10 µM is -1.78%. For the compound `CCNc1ncc(C(=O)NC(c2ccccc2)c2ccco2)cn1` (stereo unspecified), the cytotoxicity at 10 µM turned out to be 5.94%. For the compound `CN(C1CCN(C(=O)NCCc2ccc(F)cc2F)CC1)S(C)(=O)=O`, the cytotoxicity at 10 µM was found to be 12.3%.

Consider `CCc1ncc2c(n1)CN(Cc1cn3ccsc3n1)CC2`, for which the cytotoxicity at 10 µM was -8.26%. As to `CC(=O)NCCc1cc2nc(-c3ccncc3)ccn2n1`, the cytotoxicity at 10 µM is 2.95%. Regarding `O=C(NC[C@]12COC[C@H]1CN(Cc1cccs1)C2)c1ccsc1`, the cytotoxicity at 10 µM is -0.629%. The same measure for `Cc1cc(C)n(CC2CN(CC(=O)NC3(C#N)CCCC3)CCO2)n1` (stereo unspecified): -2.49%; for `Cn1nccc1CNC(=O)C1CCCCC1`: 7.89%. As to `Cc1cccc(-n2cc(C(=O)N3CCCC(n4ccnc4)C3)nn2)c1` (stereo unspecified), the cytotoxicity at 10 µM came out at 5.39%. As for `c1cncc(CNc2ccccc2-c2nn[nH]n2)c1`, the cytotoxicity at 10 µM was determined as 9.35%. Regarding `CCS(=O)(=O)N1CCc2ccc(=O)n(CC3CC3)c2CC1`, the cytotoxicity at 10 µM is 7.95%.

The record behind these values is ChEMBL document CHEMBL4513216, “Probing the Open Global Health Chemical Diversity Library for Multistage-Active Starting Points for Next-Generation Antimalarials” (ACS Infect Dis, 2020).
